aSyn 5UTR inh – MLPCN primary screen, SNCA 5' untranslated region; AID 1813, 2009; alpha-synuclein 5'UTR reporter, inhibitor activity; 300,000 tested, 0.82% active; inhibition, % (tested at 7.5 µM); in the data active means inhibition above about 60%;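 further: H4 neuroglioblastoma cells stably carrying SNCA 5'UTR luciferase fusion; 0% = DMSO wells and 100% = positive control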
Mdm2 MdmX PPI – inhibitors of human Mdm2-MdmX association, primary screen, cell-based, luminescence, split luciferase, SaOS-2, uHTS; inhibition, % at 8 µM; Protein Mdm4 (Homo sapiens) + E3 ubiquitin-protein ligase Mdm2 (Homo sapiens), …; AID 485346, 2010; 330,000 tested, 3% active; SaOS-2 split-luciferase Mdm2/MdmX complementation;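 active means inhibition of at least 50% at 8 µM in the primary screen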
Target sequence (O15151 whole entry, looked up): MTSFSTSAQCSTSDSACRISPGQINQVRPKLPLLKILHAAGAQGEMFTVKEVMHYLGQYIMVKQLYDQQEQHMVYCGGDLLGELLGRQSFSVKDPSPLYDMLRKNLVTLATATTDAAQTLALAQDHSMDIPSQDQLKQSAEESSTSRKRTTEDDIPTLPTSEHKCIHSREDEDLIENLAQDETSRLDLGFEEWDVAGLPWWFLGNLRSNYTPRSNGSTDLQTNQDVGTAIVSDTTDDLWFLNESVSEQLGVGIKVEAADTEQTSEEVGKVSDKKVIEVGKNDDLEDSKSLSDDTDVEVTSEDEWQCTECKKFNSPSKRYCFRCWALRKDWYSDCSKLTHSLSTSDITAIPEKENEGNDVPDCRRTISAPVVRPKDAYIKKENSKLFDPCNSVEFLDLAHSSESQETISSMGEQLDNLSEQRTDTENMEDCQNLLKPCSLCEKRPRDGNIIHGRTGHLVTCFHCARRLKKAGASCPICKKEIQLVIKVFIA
Target sequence (Q00987 whole entry, looked up): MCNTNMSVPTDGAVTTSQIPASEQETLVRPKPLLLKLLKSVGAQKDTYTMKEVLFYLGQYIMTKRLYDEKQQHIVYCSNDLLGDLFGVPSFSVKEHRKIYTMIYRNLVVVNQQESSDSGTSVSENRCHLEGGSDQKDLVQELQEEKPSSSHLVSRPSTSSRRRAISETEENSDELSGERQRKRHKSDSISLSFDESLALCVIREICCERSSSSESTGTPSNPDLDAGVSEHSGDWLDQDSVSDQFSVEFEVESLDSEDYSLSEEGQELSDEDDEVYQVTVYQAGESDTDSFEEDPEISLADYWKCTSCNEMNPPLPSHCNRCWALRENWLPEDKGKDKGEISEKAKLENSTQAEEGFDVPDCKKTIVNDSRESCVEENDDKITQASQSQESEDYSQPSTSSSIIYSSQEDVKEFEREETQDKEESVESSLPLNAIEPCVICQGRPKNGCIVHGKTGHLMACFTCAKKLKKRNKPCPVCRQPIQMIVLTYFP
CSC inhib – cancer stem cell viability inhibitors, primary screen, luminescence; cancer stem cell-like cells viability; inhibition, % at 7.5 µM; 300,000 tested, 1.1% active; in the data active means inhibition above about 75%; tested in HMLE shEcad cells
T cruzi inh – inhibitors of intracellular T. cruzi growth, primary screen, luminescence, NIH3T3 host cells. T. cruzi beta-gal in NIH3T3, 90 h. inhibition, % (test concentration not listed). 300,000 tested, 1.4% active;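 active means mean inhibition across valid replicates above about 55%, limit read from the data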;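 further: signal also drops with host cell toxicity which is not excluded here; 0% = plate median of DMSO wells and 100% = zero luminescence signal; higher percent means less beta-gal luminescence so fewer parasites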
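System – NIH/3T3 host cells with β-galactosidase reporter T. cruzi · Doses – single 50 nL compound addition per well in DMSO · Reagent – 5000 T. cruzi trypomastigotes/well · Medium – Low-serum DMEM with 2% FBS · Timing – ≥90 h infection period, 3 h prior cell attachment · Evaluation – parasite load inhibition, % · Technique – GalScreen luminescence, 60 min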
SKKanGAS inh – S. pyogenes SKKanGAS growth inhibitors in kanamycin, primary screen, streptokinase expression inhibitor project, SKKanGAS strain, BacTiter-Glo luminescence | 6 h | inhibition, % at 7.5 µM | 300,000 tested, 1.3% active;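 active means mean replicate score, as percent of positive control median, at least 50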;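 further: strain carries kanamycin resistance gene driven by streptokinase promoter and grows in 40 µg/ml kanamycin; loss of luminescence reflects streptokinase promoter inhibition or plain growth inhibition; 0% = median of DMSO wells and 100% = positive control at its reference dose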
Mdm2-MdmX conf – Mdm2-MdmX complex disruptors, retested hits, confirmation, luminescence, single concentration; shares compounds with Mdm2 MdmX PPI; Mdm2-MdmX binding, luminescent assay; inhibition, % at 8 µM; 10,000 tested, 55% active; AID 489028, 2010; in the data active means inhibition above about 40%
Full FLuc ctr – full-length luciferase signal inhibition, confirmation, counter-screen for Mdm2/MdmX interaction inhibitor project, cell-based, single concentration, SaOS-2; SaOS-2 full-length luciferase counterscreen, luminescence; 6,200 tested, 77% active; inhibition, % at 8 µM; shares compounds with Mdm2 MdmX PPI;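 active means mean inhibition at 8 µM reaching about 37%, which flags the compound as non-specific, limit read from the data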;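 further: p53-null SaOS-2 cells with luciferase driven by a doxycycline-inducible promoter; compound on cells about two nights before reading with doxycycline added after day one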
* = called active by the depositor; ? = inconclusive; nt = not tested or not shown; + = active, no number. A selection: hits, their analogues and other compounds. The true share with any hit is near 5.4%.

SMILES | aSyn 5UTR inh | Mdm2 MdmX PPI | CSC inhib | T cruzi inh | SKKanGAS inh | Mdm2-MdmX conf | Full FLuc ctr
CN(C)c1ccc(/C=c2/sc3n(c2=O)NC2(c4ccccc4)N(C)C(=O)N(C)C2(c2ccccc2)N=3)cc1 (stereo unspecified) | 13.2 | 31.8 | 11.3 | -0.6 | 15.2 | nt | nt
CCOC(=O)C1=C(c2ccccc2)NC(N)=NC1c1ccc(OCc2ccc(C(=O)OC)cc2)cc1 (stereo unspecified) | -19.7 | 100.1* | -4.5 | 25.2 | 9.6 | 35.4 | 72.3*
O=C(NN=Cc1c(O)ccc2ccccc12)c1ccc2c(c1)OCO2 | nt | 88.2* | 10.4 | nt | nt | 89.1* | 50.0*
COc1ccc(-n2c(SCC(=O)Nc3ccccc3)nnc2-c2ccc(NS(=O)(=O)c3ccc(C)cc3)cc2)cc1 | 40.6 | 90.5* | -6.3 | 4.0 | 22.0 | 27.9 | nt
CC(=O)c1ccc(N/N=C(/C(N)=O)C2=NC(C)(C)Cc3ccccc32)cc1 | ? | 63.1* | 42.0 | 6.1 | -0.9 | 38.6 | 63.4*
Cc1nn(-c2ccccc2)c(N2CCCC2)c1/C=N/NC(=O)c1cc(-c2ccccn2)nc2ccccc12 | -4.7 | 63.3* | 10.2 | 4.1 | 26.3 | 15.4 | nt
COc1ccc(NC(=O)Cn2nnc(C(=O)Nc3ccc(F)c(Cl)c3)c2N)cc1 | 6.6 | 58.6* | -0.7 | 9.7 | -5.4 | 33.9 | 83.0*
CCC1CCC2(CC1)NC(=O)N(CC(=O)NCc1ccccc1Cl)C2=O (stereo unspecified) | nt | 2.1 | -3.9 | nt | nt | nt | nt
COC(=O)Nc1snnc1C | 1.6 | 6.1 | -15.3 | -18.6 | -12.4 | nt | nt
COCCn1c(SCC(=O)Nc2ccccc2F)nc2c([nH]c3ccccc32)c1=O | 15.9 | 36.4 | -15.8 | 6.9 | -4.0 | nt | nt
CC(=O)N1CC(=O)N=C1SCC(=O)Nc1nc(-c2ccccc2)c(-c2ccccc2)s1 | -40.0 | 57.1* | 33.2 | 18.8 | 6.6 | 9.9 | nt
CCN(CC)CCC(c1cc(OC)c(OC)c(OC)c1)c1c(OC)cc(OC)c2c(C)cc(=O)oc12 (stereo unspecified) | -38.1 | 28.0 | 17.5 | 34.4 | -0.6 | nt | nt
O=C(CN1C(=O)c2ccccc2S1(=O)=O)c1ccc(O)c(O)c1 | 63.5* | 55.7* | -3.8 | -1.1 | -2.0 | 55.0* | 74.3*
CCOC(=O)c1sc(NC(=O)CSc2nc3c(c(=O)n2-c2ccc(C)cc2)SCC3)c(C(=O)OCC)c1C | 37.2 | 64.5* | 5.3 | 11.8 | 15.0 | -1.1 | nt
Cc1nn(-c2ccccc2)c(N2CCCC2)c1/C=N/NC(=O)c1cc(-c2ccccc2)nc2ccccc12 | 12.2 | 56.8* | 20.5 | 62.7* | 19.7 | 46.9* | 68.4*
O=C(O)CC(c1ccc(C(F)(F)F)cc1)N1Cc2ccccc2C1=O (stereo unspecified) | 23.8 | -18.8 | -9.8 | -7.9 | -0.3 | nt | nt
COc1cc2cc(C(=O)Nc3ccc4c(c3)OCCO4)[nH]c2cc1OC | 12.4 | 65.4* | 19.6 | -8.2 | -0.6 | 48.4* | 71.3*
N#Cc1ccccc1OCC(=O)NCCNC(=O)COc1ccccc1C#N | 1.3 | 17.1 | -6.5 | -10.5 | -5.6 | nt | nt
CC(C)C[C@H](NC(=O)c1nc[nH]c1C(=O)N[C@@H](CC(C)C)C(=O)OC(C)(C)C)C(=O)OC(C)(C)C | 54.2 | 80.1* | -1.2 | 35.2 | 87.2* | 7.4 | nt
CCOc1ccc(NS(=O)(=O)c2ccc(-c3coc(C)n3)cc2)cc1 | -4.8 | 19.7 | -10.8 | -17.0 | -27.8 | nt | nt
COc1ccc(Cl)cc1NC(=O)c1nnn(CC(=O)Nc2ccc3c(c2)OCO3)c1N | 0.8 | 93.3* | -13.7 | 9.4 | 2.7 | 53.2* | 16.9
CNc1nc(N)c([N+](=O)[O-])c(NC2CCCCC2)n1 | 45.0 | 1.8 | -16.2 | -8.8 | 4.5 | nt | nt
COc1ccc(/C=C/C(=O)N(C)CC(=O)Nc2cccc(F)c2)cc1S(=O)(=O)N1CCCCC1 | nt | 51.7* | nt | nt | nt | 55.4* | 68.7*
Cc1ccc2[nH]cc(CCNC(=O)c3cccs3)c2c1 | -30.3 | -13.0 | -3.7 | -13.2 | 4.0 | nt | nt
COC(=O)c1ccc(CN(c2ccccn2)S(=O)(=O)c2ccccc2)cc1 | 7.2 | nt | -3.6 | -17.1 | -3.5 | nt | nt
SMILES | aSyn 5UTR inh | Mdm2 MdmX PPI | CSC inhib | T cruzi inh | SKKanGAS inh | Mdm2-MdmX conf | Full FLuc ctr
COc1ccc(Cl)cc1NC(=O)c1nnn(CC(=O)Nc2cc(C)cc(C)c2)c1N | -9.1 | 94.0* | -2.0 | -4.4 | 0.8 | 57.0* | 55.2*
COc1ccc(-c2c3c(nc4sc5c(Cl)nc(C)nc5c24)CCC3)cc1 | -1.0 | 98.9* | -26.2 | -2.4 | 3.1 | -20.8 | nt
Cc1ccc(-c2nc3cccnc3s2)cc1NC(=O)C1c2ccccc2Oc2ccccc21 | -58.3 | 69.8* | nt | 0.4 | -6.2 | 10.2 | nt
Cc1ccc(-c2ccc(=O)n(CC(=O)NCCC(C)C)n2)cc1 | 1.2 | 3.6 | 2.6 | 0.6 | -0.6 | nt | nt
CCc1ccc(NC(=O)[C@H](Cc2c[nH]c3ccccc23)NC(=O)[C@@H]2Cc3ccccc3CN2)cc1 | -7.0 | 92.9* | -1.8 | -5.2 | 4.2 | 83.3* | 24.1
CC[N+](C)(C)CC/C=C1/c2ccccc2Sc2ccc(Cl)cc21 | 2.1 | 34.0 | -8.2 | 16.1 | 6.5 | nt | nt
NC(=S)N/N=C/c1ccc2cccc(OCc3ccccc3)c2n1 | 6.7 | 35.0 | -3.2 | 44.5 | -7.3 | nt | nt
CCN(C(=O)COC(=O)COc1ccc(Cl)c(C)c1)C1CCS(=O)(=O)C1 (stereo unspecified) | nt | -1.2 | -13.9 | nt | nt | nt | nt
O=C(Nc1cccc(S(=O)(=O)N2CCCC2)c1)c1ccco1 | nt | 23.8 | -17.6 | nt | nt | nt | nt
COc1cc(CN2CCC(C(=O)NCC(C)(C)CN(C)C)CC2)ccc1OCc1ccccc1 | -67.3 | 91.5* | 4.0 | -1.8 | -3.4 | 79.8* | 71.3*
N#CC(C#N)=c1ccc2c(c1)NC1(CCCCC1)N=2 | -337.2 | 70.9* | 61.9 | 10.7 | 19.2 | 49.9* | 19.8
CN(C)CC(CCCCC(CN(C)C)C(=O)c1ccccc1)C(=O)c1ccccc1 (stereo unspecified) | 1.6 | 56.0* | nt | 20.8 | -18.5 | 43.3* | 53.7*
CCCn1c(N2CCC(Cc3ccccc3)CC2)nc2c1c(=O)[nH]c(=O)n2C | 22.5 | 33.2 | 8.4 | 18.0 | 1.1 | nt | nt
CC(C)=CCc1cc([C@@H]2COc3c(ccc4c3C=CC(C)(C)O4)C2)c(O)cc1O | 16.8 | 63.7* | -4.9 | 50.9 | 104.6* | -7.3 | nt
CCN(CC)c1ccc(/C=N/NC(=O)c2c(Cl)cnn2C)c(O)c1 | 90.0* | 70.9* | -5.6 | 54.1 | 11.1 | 81.1* | 26.9

Screening results as filed in PubChem.
